Experimental data: ChEMBL document CHEMBL1148785, “Second generation tetrahydroquinoline-based protein farnesyltransferase inhibitors as antimalarials” (J Med Chem, 2007)
“And” between values parts separate entries of the source, which are not always exact repeats. Equal entries are not always repeated.

Assays:
Plasmodium falciparum [1] = experiment: Antimalarial activity against Plasmodium falciparum 3D7; format: functional; conditions: read-out: ED50 (the source's name)
Method in brief: (§1)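 Asynchronous culture in type A+ erythrocytes at 0.5% parasitemia and 0.5% hematocrit, grown in RPMI-1640 with 20% heat-inactivated human A+ plasma. Compound was serially diluted from a top final 5 µM, with DMSO vehicle as 100% growth. Plates ran 48 h at 37 °C under 5% CO2/5% O2/90% N2, then [3H]-hypoxanthine (0.3 µCi) for 24 h. Filter-harvested counts were corrected for the uninfected-RBC background. ED50 by linear regression; duplicates averaged.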

Plasmodium falciparum [2] = experiment: Antimalarial activity against Plasmodium falciparum K1; format: functional; conditions: read-out: ED50 (the source's name); method in brief: as §1
Plasmodium falciparum [3] = experiment: Inhibition of Plasmodium falciparum protein farnesyltransferase at 5 nM by scintillation proximity assay
Plasmodium falciparum [4] = experiment: Inhibition of Plasmodium falciparum protein farnesyltransferase at 50 nM by scintillation proximity assay
Plasmodium falciparum [5] = experiment: Inhibition of Plasmodium falciparum protein farnesyltransferase at 0.5 nM by scintillation proximity assay

| SMILES | EC50 (Plasmodium falciparum [1]; Plasmodium falciparum, 3D7) | EC50 (Plasmodium falciparum [2]; Plasmodium falciparum, K1) | inhibition (Plasmodium falciparum [3]) | inhibition (Plasmodium falciparum [4]) | inhibition (Plasmodium falciparum [5]) | EC50 (Plasmodium falciparum [1]) | EC50 (Plasmodium falciparum [2]) |
| --- | --- | --- | --- | --- | --- | --- | --- |
| Cc1noc(C)c1CN(C1Cc2cc(C#N)ccc2N(Cc2cncn2C)C1)S(=O)(=O)c1cn(C)cn1 (stereo not given) | 25 nM | < 20 nM | 98% | 100% | 46% | – | – |
| CCS(=O)(=O)N1CCC(CN(C2Cc3cc(C#N)ccc3N(Cc3cncn3C)C2)S(=O)(=O)c2ccccn2)CC1 (stereo not given) | 75 nM | 55 nM | 56% | 98% | 94% | – | – |
| Cn1cnc(CN2CC(N(CCn3cccc3)S(=O)(=O)c3cn(C)cn3)Cc3cc(-c4ccccc4)ccc32)c1 (stereo not given) | 460 nM | 150 nM | 38% | 90% | 0% | – | – |
| Cn1cncc1CN1CC(N(Cc2cccc(-n3cccc3)c2)S(=O)(=O)c2ccccn2)Cc2cc(C#N)ccc21 (stereo not given) | 143 nM | 617 nM | 69% | 97% | – | – | – |
| COC(=O)N1CCC(CN(C2Cc3cc(C#N)ccc3N(Cc3cncn3C)C2)S(=O)(=O)CS(C)(=O)=O)CC1 (stereo not given) | > 5000 nM | > 5000 nM | 0% | 15% | 0% | – | – |
| Cn1cnc(CN2CC(N(CC(=O)NC(C)(C)C)S(=O)(=O)c3ccccc3)Cc3cc(-c4ccccc4)ccc32)c1 (stereo not given) | 2800 nM | 2800 nM | 0% | 8% | 0% | – | – |
| Cn1cncc1CN1CC(N(CCN2C(=O)c3ccccc3C2=O)S(=O)(=O)c2ccccn2)Cc2cc(C#N)ccc21 (stereo not given) | 1880 nM | – | 77% | 96% | 46% | – | – |
| Cn1cncc1CN1CC(N(CC2CCNCC2)S(=O)(=O)c2ccccn2)Cc2cc(C#N)ccc21 (stereo not given) | – | – | 6% | 18% | 0% | – | – |
| Cn1cncc1CN1CC(N(Cc2ccc(S(C)(=O)=O)cc2)S(=O)(=O)c2cccc(F)c2)Cc2cc(C#N)ccc21 (stereo not given) | 600 nM | – | 67% | 96% | 8% | – | – |
| Cn1cncc1CN1CC(N(Cc2cccc(-n3cncn3)c2)S(=O)(=O)c2ccccn2)Cc2cc(C#N)ccc21 (stereo not given) | 450 nM | 590 nM | 11% | 53% | – | – | – |
| Cn1cncc1CN1CC(N(CCCCN2C(=O)c3ccccc3C2=O)S(=O)(=O)c2ccccn2)Cc2cc(C#N)ccc21 (stereo not given) | 820 nM | 3600 nM | 63% | 92% | – | – | – |
| COCC(=O)N(Cc1ccccc1F)C1Cc2cc(C#N)ccc2N(Cc2cncn2C)C1 (stereo not given) | 290 nM | – | 19% | 56% | 11% | – | – |
| CCS(=O)(=O)c1ccc(CN(C2Cc3cc(C#N)ccc3N(Cc3cncn3C)C2)S(=O)(=O)c2ncn(C)c2C)cc1 (stereo not given) | 640 nM | – | 76% | 97% | 10% | – | – |
| Cc1nn(-c2ccccc2)nc1CN(C1Cc2cc(C#N)ccc2N(Cc2cncn2C)C1)S(=O)(=O)c1ccccn1 (stereo not given) | 140 nM | 600 nM | 66% | 97% | – | – | – |
| Cn1cnc(S(=O)(=O)N(CCN2C(=O)c3ccccc3C2=O)C2Cc3cc(C#N)ccc3N(Cc3cncn3C)C2)c1 (stereo not given) | 14 nM | 18 nM | 97% | 98% | – | – | – |
| Cn1cnc(CN2CC(N(CC3CCN(C(=O)OC(C)(C)C)CC3)S(=O)(=O)c3cn(C)cn3)Cc3cc(-c4ccccc4)ccc32)c1 (stereo not given) | 860 nM | – | 10% | 33% | 0% | – | – |
| CCS(=O)(=O)c1ccc(CN(C2Cc3cc(C#N)ccc3N(Cc3cncn3C)C2)S(=O)(=O)c2cn(C)cn2)cc1 (stereo not given) | 40 nM | – | 100% | 100% | 77% | – | – |
| Cn1cncc1CN1CC(N(Cc2cccc(-n3cccn3)c2)S(=O)(=O)c2ccccn2)Cc2cc(C#N)ccc21 (stereo not given) | 850 nM | 850 nM | 52% | 90% | – | – | – |
| Cn1cnc(S(=O)(=O)N(Cc2ccc(S(=O)(=O)c3ccccc3)cc2)C2Cc3cc(C#N)ccc3N(Cc3cncn3C)C2)c1 (stereo not given) | 390 nM | – | 90% | 99% | 30% | – | – |
| Cn1cncc1CN1CC(N(Cc2cccnc2)S(=O)(=O)c2ccccn2)Cc2cc(C#N)ccc21 (stereo not given) | 105 nM | 490 nM | 89% | 95% | – | – | – |
| COC(=O)NCCCCN(C1Cc2cc(C#N)ccc2N(Cc2cncn2C)C1)S(=O)(=O)c1ccccn1 (stereo not given) | 230 nM | – | 84% | 99% | 25% | – | – |
| Cc1oncc1CN(C1Cc2cc(C#N)ccc2N(Cc2cncn2C)C1)S(=O)(=O)c1ccccn1 (stereo not given) | 450 nM | 2800 nM | 62% | 94% | – | – | – |
| COC(=O)N(Cc1ccccc1F)C1Cc2cc(C#N)ccc2N(Cc2cncn2C)C1 (stereo not given) | 2900 nM | – | 9% | 26% | 6% | – | – |
| Cn1cnc(S(=O)(=O)N(Cc2ccccc2F)C2Cc3cc(C#N)ccc3N(Cc3cncn3C)C2)c1 (stereo in doubt; 110) [listing 1 of 2 here] | – | – | – | – | – | 18 nM | 18 nM |

| SMILES | EC50 (Plasmodium falciparum [1]; Plasmodium falciparum, 3D7) | EC50 (Plasmodium falciparum [2]; Plasmodium falciparum, K1) | inhibition (Plasmodium falciparum [3]) | inhibition (Plasmodium falciparum [4]) | inhibition (Plasmodium falciparum [5]) | EC50 (Plasmodium falciparum [1]) | EC50 (Plasmodium falciparum [2]) |
| --- | --- | --- | --- | --- | --- | --- | --- |
| CNC(=O)c1ccc2c(c1)CC(N(CC(=O)NC(C)(C)C)S(=O)(=O)c1cn(C)cn1)CN2Cc1cncn1C (stereo not given) | 1200 nM | – | 20% | 69% | 12% | – | – |
| Cn1cncc1CN1CC(N(CC(N)=O)S(=O)(=O)c2ccccn2)Cc2cc(C#N)ccc21 (stereo not given) | 1600 nM | 2200 nM | 37% | 82% | – | – | – |
| COC(=O)N1CCC(CN(C2Cc3cc(C#N)ccc3N(Cc3cncn3C)C2)S(=O)(=O)c2cccnc2)CC1 (stereo not given) | 100 nM | – | 93% | 99% | 48% | – | – |
| Cn1cnc(S(=O)(=O)N(Cc2ccccc2F)C2Cc3cc(C#N)ccc3N(Cc3cncn3C)C2)c1 (stereo in doubt; 110) [listing 2 of 2 here] | – | – | 99% | 100% | 65% | – | – |
| COC(=O)N1CCC(CN(C2Cc3cc(C#N)ccc3N(Cc3cncn3C)C2)S(=O)(=O)c2ccccn2)CC1 (stereo not given) | – | – | – | 98% and 100% (2×) | – | – | – |
| Cn1cnc(S(=O)(=O)N(CC(=O)OC(C)(C)C)C2Cc3cc(C#N)ccc3N(Cc3cncn3Cc3ccccc3)C2)c1 (stereo not given) | 150 nM | 140 nM | 45% | – | 22% | – | – |
| Cn1cnc(S(=O)(=O)N(Cc2ccc(-n3cncn3)cc2)C2Cc3cc(C#N)ccc3N(Cc3cncn3C)C2)c1 (stereo not given) | 330 nM | 340 nM | 54% | 93% | – | – | – |
| CN(C)CC(=O)N(Cc1ccccc1F)C1Cc2cc(C#N)ccc2N(Cc2cncn2C)C1 (stereo not given) | 2700 nM | – | 16% | – | 0% | – | – |
| CCC(C)NC(=O)c1ccc2c(c1)CC(N(CC(=O)NC(C)(C)C)S(=O)(=O)c1cn(C)cn1)CN2Cc1cncn1C (stereo not given) | > 5000 nM | – | 2% | 35% | 0% | – | – |
| C=C(Br)CN(C1Cc2cc(C#N)ccc2N(Cc2cnc[nH]2)C1)S(=O)(=O)c1cn(C)cn1 (stereo not given) | 120 nM | – | – | 94% | – | – | – |
| Cn1cnc(S(=O)(=O)N(Cc2ccccc2F)C2Cc3cc(C#N)ccc3N(Cc3cncn3C)C2)c1 (stereo in doubt; 212) [listing 1 of 2 here] | – | – | – | – | – | 580 nM | 500 nM |
| Cn1cncc1CN1CC(N(Cc2ccccc2F)C(=O)c2c[nH]cn2)Cc2cc(C#N)ccc21 (stereo not given) | 75 nM | – | 88% | – | 39% | – | – |
| Cn1cnc(CN2CC(N(CC3CCN(C(=O)OC(C)(C)C)CC3)S(=O)(=O)c3ccccn3)Cc3cc(-c4ccccc4)ccc32)c1 (stereo not given) | 2700 nM | – | 15% | 22% | 0% | – | – |
| Cn1cnc(S(=O)(=O)N(Cc2ccccc2F)C2Cc3cc(C#N)ccc3N(Cc3cncn3C)C2)c1 (stereo in doubt; 212) [listing 2 of 2 here] | – | – | 76% | 96% | 12% | – | – |
| Cn1cncc1CN1CC(N(Cc2ccccc2F)C(=O)c2cnns2)Cc2cc(C#N)ccc21 (stereo not given) | 340 nM | – | 66% | – | 13% | – | – |
| Cn1cnc(S(=O)(=O)N(CC(=O)NC(C)(C)C)C2Cc3cc(C(=O)NCc4ccccc4)ccc3N(Cc3cncn3C)C2)c1 (stereo not given) | 4600 nM | – | 1% | 59% | 0% | – | – |
| Cn1cncc1CN1CC(N(Cc2ccc(Br)cc2)S(=O)(=O)c2ccccn2)Cc2cc(C#N)ccc21 (stereo not given) | 520 nM | 750 nM | 15% | 66% | – | – | – |
| Cc1ccsc1S(=O)(=O)N(Cc1ccc(S(C)(=O)=O)cc1)C1Cc2cc(C#N)ccc2N(Cc2cncn2C)C1 (stereo not given) | 830 nM | – | 55% | 97% | 13% | – | – |
| Cn1cncc1CN1CC(N(Cc2ccc(C(F)(F)F)o2)S(=O)(=O)c2ccccn2)Cc2cc(C#N)ccc21 (stereo not given) | 750 nM | 690 nM | 39% | 84% | – | – | – |
| COC(=O)N1CCC(CN(C2Cc3cc(C#N)ccc3N(Cc3cncn3C)C2)S(=O)(=O)c2nccn2C)CC1 (stereo not given) | 38 nM | – | 67% | 96% | 15% | – | – |
| Cc1c(S(=O)(=O)N(Cc2cc(Br)ccc2F)C2Cc3cc(C#N)ccc3N(Cc3cncn3C)C2)ncn1C (stereo not given) | 850 nM | – | 87% | 98% | 13% | – | – |
| Cn1cnc(S(=O)(=O)N(Cc2ccccc2)C2Cc3cc(C#N)ccc3N(Cc3cnc[nH]3)C2)c1 (stereo not given) | 120 nM | – | – | 93% | – | – | – |
| COC(=O)c1ccc(CN(C2Cc3cc(C#N)ccc3N(Cc3cncn3C)C2)S(=O)(=O)c2cn(C)cn2)cc1 (stereo not given) | – | – | 10% | 62% | 1% | – | – |
